Columns and labels:
albumin = conditions: cited from earlier work
[1] = Teicoplanin steady-state plasma trough concentration; type: in vivo, human; conditions: for teicoplanin Cmin: median (interquartile range)
Outline: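 Retrospective cohort of adult ICU patients (Jan 2018–Dec 2023) under therapeutic drug monitoring of the test compound. Venous blood was drawn just before the next dose after at least 6 doses (steady state). Total plasma concentration was measured by HPLC, linear range 3.125–100.0 µg/mL. Target was Cmin ≥ 15.0 μg/mL. Non-normal data are given as median (interquartile range), counts as rate (%).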

[2] = cited from earlier work

Compound	albumin binding (albumin)	percentage of teicoplanin Cmin >30.0 μg/mL ([1]; all values (64/404)) [%]	teicoplanin Cmin ([1]; patients who did not use caspofungin)	teicoplanin Cmin ([1]; patients who did not use voriconazole)	teicoplanin Cmin ([1]; patients who used caspofungin)	teicoplanin Cmin ([1]; patients who used voriconazole)	percentage of teicoplanin Cmin >30.0 μg/mL ([1]; patients with fungal co-infection) [%]	percentage of teicoplanin Cmin >30.0 μg/mL ([1]; patients without fungal infection) [%]	percentage of teicoplanin Cmin reaching the target (≥15.0 μg/mL) ([1]; year 2018 (12/50)) [%]	percentage of teicoplanin Cmin reaching the target (≥15.0 μg/mL) ([1]; year 2019 (11/18)) [%]	percentage of teicoplanin Cmin reaching the target (≥15.0 μg/mL) ([1]; year 2020 (26/40)) [%]	percentage of teicoplanin Cmin reaching the target (≥15.0 μg/mL) ([1]; year 2021 (34/49)) [%]	percentage of teicoplanin Cmin reaching the target (≥15.0 μg/mL) ([1]; year 2022 (66/88)) [%]	percentage of teicoplanin Cmin reaching the target (≥15.0 μg/mL) ([1]; year 2023 (123/159)) [%]	probability of target attainment (PTA) ([2]; model-based simulations, higher-dose regimens (12 mg/kg), MIC up to 0.5 mg/L, elderly critically ill patients with pneumonia)	probability of target attainment (PTA) of target Cmin ([2]; simulations, standard dosage regimen, critically ill patients with severe renal dysfunction (eGFR ≤30 mL/min/1.73 m²)) [%]
CC[C@H](C)C[C@H](C)CCCCCCCCC(=O)N[C@H]1C[C@@H](O)[C@@H](NCCN)NC(=O)[C@@H]2[C@@H](O)CCN2C(=O)[C@H]([C@H](O)CCN)NC(=O)[C@H]([C@H](O)[C@@H](O)c2ccc(O)cc2)NC(=O)[C@@H]2C[C@@H](O)CN2C(=O)[C@H]([C@@H](C)O)NC1=O [Caspofungin]	≈ 97%	–	–	–	–	–	–	–	–	–	–	–	–	–	–	–
C[C@@H](c1ncncc1F)[C@](O)(Cn1cncn1)c1ccc(F)cc1F [voriconazole]	58%	–	–	–	–	–	–	–	–	–	–	–	–	–	–	–
Teicoplanin	–	15.8	19.67 (12.38, 25.45) μg/mL	19.74 (13.22, 26.18) μg/mL	20.12 (14.67, 26.68) μg/mL	18.48 (10.84, 24.24) μg/mL	20.3	12.0	24.0	61.1	65.0	69.4	75.0	77.4	at least 85%	52.8
